Measurements gathered from unrelated publications.
Lines come from different studies, so protocols differ. In brackets after ≈: the same amount, converted by molar mass.

CCCCCCCCCN1CCN(CC(O)(Cn2cncn2)c2ccc(F)cc2F)CC1 (stereo not drawn) — MIC (Pichia kudriavzevii; microbial growth, broth dilution; ATCC6258; 48 h): 0.975 µg/mL (≈ 2.17 µM)
COC(=O)COc1ccc(NC(=O)C2(c3cccc(C)c3)CC2)cc1 — GI50 (U-937; cell growth or viability, ATP luminescence; 72 h): > 200 µM
Clc1ccccc1C(c1ccccc1)(c1ccccc1)n1ccnc1 — inhibition zone (Fusarium solani; microbial growth, disc diffusion; 20000 µg/mL): 23 mm
C[C@@H]1[C@H](O)[C@@H](C)/C=C/C=C/C=C/C=C/C=C/C=C/C=C/[C@H](O[C@@H]2O[C@H](C)[C@@H](O)[C@H](N)[C@@H]2O)C[C@@H]2O[C@](O)(C[C@@H](O)C[C@@H](O)[C@H](O)CC[C@@H](O)C[C@@H](O)CC(=O)O[C@H]1C)C[C@H](O)[C@H]2C(=O)O — MFC (Pichia kudriavzevii; microbial killing; ATCC6258): 1.35 µM (≈ 1.25 µg/mL)
COC(=O)COc1ccc(NC(=O)C2(c3ccc(Cl)cc3)CC2)c(C)c1 — GI50 (U-937; cell growth or viability, ATP luminescence; 72 h): 6 µM
CCCCCCCCCCCCCCN1CCN(CC(O)(Cn2cncn2)c2ccc(F)cc2F)CC1 (stereo not drawn) — MIC (Pichia kudriavzevii; microbial growth, broth dilution; ATCC6258; 48 h): 0.975 µg/mL (≈ 1.88 µM)
Cc1cc(=O)oc2ccc(-c3cc(-c4ccc(Cl)cc4)nc(N)n3)c(O)c12 — inhibition (KB; cell growth or viability, MTT; 128 µg/mL, 72 h): 60%
C[C@@H](c1ncncc1F)[C@](O)(Cn1cncn1)c1ccc(F)cc1F — IC50 (Acanthamoeba quina; parasite growth, resazurin; 7 days): 24.1 µM
Cc1cc(=O)oc2ccc(-c3cc(-c4cccs4)nc(N)n3)c(O)c12 — inhibition (KB; cell growth or viability, MTT; 128 µg/mL, 72 h): 17%
COC(=O)COc1ccc(NC(=O)C2(c3ccccc3)CC2)cc1 — GI50 (U-937; cell growth or viability, ATP luminescence; 72 h): 4.2 µM
COc1ccc(-c2cc(-c3ccc4oc(=O)cc(C)c4c3O)nc(N)n2)cc1 — inhibition (KB; cell growth or viability, MTT; 128 µg/mL, 72 h): 28%
COC(=O)COc1ccc(NC(=O)C2(c3cccc(C)c3)CC2)c(C)c1 — GI50 (U-937; cell growth or viability, ATP luminescence; 72 h): 6.8 µM
Cc1cc(=O)oc2ccc(-c3cc(-c4cccc(Cl)c4)nc(N)n3)c(O)c12 — inhibition (KB; cell growth or viability, MTT; 32 µg/mL, 72 h): 16%
C[C@@H]1[C@H](O)[C@@H](C)/C=C/C=C/C=C/C=C/C=C/C=C/C=C/[C@H](O[C@@H]2O[C@H](C)[C@@H](O)[C@H](N)[C@@H]2O)C[C@@H]2O[C@](O)(C[C@@H](O)C[C@@H](O)[C@H](O)CC[C@@H](O)C[C@@H](O)CC(=O)O[C@H]1C)C[C@H](O)[C@H]2C(=O)O — IC50 (Pichia kudriavzevii; microbial growth, broth dilution; ATCC6258): 0.65 µg/mL
COC(=O)COc1ccc(NC(=O)C2(c3ccc(Cl)cc3)CC2)cc1 — GI50 (U-937; cell growth or viability, ATP luminescence; 72 h): 3.9 µM
